From article PMC7472862 (Heliyon, 2020)
Several values for one entry are separate records, joined by “and”; a condition that tells them apart may be missing. Equal entries are not always repeated.

Assays:
rat α-glucosidase = assay: α-glucosidase inhibition method; format: biochemical
Procedure, shortened: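 Enzyme was the supernatant of rat intestinal acetone powder in saline, sonicated at 4 °C and spun at 1008 ×g (4 °C, 30 min). Test compound (20–300 µg/mL) and enzyme pre-incubated 5 min at 37 °C in 50 mM phosphate pH 6.8. 3 mM PNPG added, then 30 min at 37 °C and A405 read.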

[1] = target: T1, porcine pancreatic α-amylase (Sus scrofa, UniProt P00690); assay: biochemical; conditions: α-Amylase inhibition method IC50 value
T1 sequence (P00690 16-511): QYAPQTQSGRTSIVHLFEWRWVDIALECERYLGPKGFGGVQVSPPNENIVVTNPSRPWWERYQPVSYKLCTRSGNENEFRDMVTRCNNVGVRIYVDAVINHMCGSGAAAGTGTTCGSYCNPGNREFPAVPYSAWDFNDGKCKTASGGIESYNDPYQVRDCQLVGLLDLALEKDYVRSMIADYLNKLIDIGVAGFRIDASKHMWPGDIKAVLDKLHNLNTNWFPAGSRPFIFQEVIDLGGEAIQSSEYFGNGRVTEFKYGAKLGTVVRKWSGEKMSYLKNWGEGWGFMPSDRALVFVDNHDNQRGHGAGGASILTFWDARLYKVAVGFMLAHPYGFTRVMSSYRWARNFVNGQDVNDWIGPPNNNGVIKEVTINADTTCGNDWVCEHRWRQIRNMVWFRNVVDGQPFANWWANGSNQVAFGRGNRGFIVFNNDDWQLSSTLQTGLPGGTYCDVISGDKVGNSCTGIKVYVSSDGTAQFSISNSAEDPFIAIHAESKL

[2] = DPPH free radical scavenging assay
Procedure, shortened: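 Test compound (20–300 µg/mL) mixed with an equal volume of DPPH solution, shaken vigorously, then kept 30 min in the dark at room temperature. Absorbance read at 517 nm. % scavenging = (OD control − OD sample)/OD control × 100, and IC50 derived from this. Ascorbic acid (10–150 µg/mL) served as positive control.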

[3] = ABTS radical scavenging assay
Procedure, shortened: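 ABTS radical cation formed by mixing 7 mM ABTS with 2.4 mM ammonium persulfate (1:1) and leaving 18–24 h in the dark at room temperature. Test compound (20–300 µg/mL) added to the ABTS solution and absorbance read at 734 nm. % inhibition = (OD control − OD sample)/OD control × 100, and IC50 taken from this. Ascorbic acid (10–150 µg/mL) served as positive control.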

SMILES	α-Glucosidase inhibition method IC50 value (rat α-glucosidase)	IC50 [1]	DPPH Assay IC50 value [2]	ABTS Assay IC50 value [3]
Cc1noc(NS(=O)(=O)c2ccc(N=NN(C)O)cc2)c1C [SF-1, 3ـhydroxyـ3ـmethylـ1ـ(4ـ(Nـ(3,4ـdimethylisoxazolـ5ـyl)sulfamoyl)phenyl)triazene]	270 µg/mL	531 µM	556.65 µg/mL	
CCN(O)N=Nc1ccc(S(=O)(=O)Nc2onc(C)c2C)cc1 [SF-2, 3ـhydroxyـ3ـethylـ1ـ(4ـ(Nـ(3,4ـdimethylisoxazolـ5ـyl)sulfamoyl)phenyl)triazene]	248.64 µg/mL	625 µM	614.17 µg/mL	229.83 µg/mL
CCCN(O)N=Nc1ccc(S(=O)(=O)Nc2onc(C)c2C)cc1 [SF-3, 3ـhydroxyـ3ـpropylـ1ـ(4ـ(Nـ(3,4ـdimethylisoxazolـ5ـyl)sulfamoyl)phenyl)triazene]	235.55 µg/mL	419 µM	490.82 µg/mL	218.94 µg/mL
Cc1noc(NS(=O)(=O)c2ccc(N=NN(O)c3ccccc3)cc2)c1C [SF-4, 3ـhydroxyـ3ـphenylـ1ـ(4ـ(Nـ(3,4ـdimethylisoxazolـ5ـyl)sulfamoyl)phenyl)triazene]	233 µg/mL	452 µM	578.76 µg/mL	
Cc1cccc(N(O)N=Nc2ccc(S(=O)(=O)Nc3onc(C)c3C)cc2)c1 [SF-5, 3ـhydroxyـ3ـ(3ـmethylphenyl)ـ1ـ(4ـ(Nـ(3,4ـdimethylisoxazolـ5ـyl)sulfamoyl)phenyl)triazene]	292 µg/mL	546 µM and 548 µM	423 µg/mL and 423.91 µg/mL	164.34 µg/mL
Cc1ccc(N(O)N=Nc2ccc(S(=O)(=O)Nc3onc(C)c3C)cc2)cc1 [SF-6, 3ـhydroxyـ3ـ(4ـmethylphenyl)ـ1ـ(4ـ(Nـ(3,4ـdimethylisoxazolـ5ـyl)sulfamoyl)phenyl)triazene]	329 µg/mL	612 µM	587.28 µg/mL	70 µg/mL and 70.62 µg/mL
Cc1cc(NS(=O)(=O)c2ccc(N=NN(C)O)cc2)no1 [SM-1, 3ـhydroxyـ3ـmethylـ1ـ(4ـ(Nـ(5ـmethylisoxazolـ3ـyl)sulfamoyl)phenyl)triazene]		698 µM	426 µg/mL and 426.75 µg/mL	252.96 µg/mL
CCN(O)N=Nc1ccc(S(=O)(=O)Nc2cc(C)on2)cc1 [SM-2, 3ـhydroxyـ3ـethylـ1ـ(4ـ(Nـ(5ـmethylisoxazolـ3ـyl)sulfamoyl)phenyl)triazene]	201.99 µg/mL	376 µM		401.72 µg/mL
CCCN(O)N=Nc1ccc(S(=O)(=O)Nc2cc(C)on2)cc1 [SM-3, 3ـhydroxyـ3ـpropylـ1ـ(4ـ(Nـ(5ـmethylisoxazolـ3ـyl)sulfamoyl)phenyl)triazene]	222.91 µg/mL	624 µM	624 µg/mL	282.32 µg/mL
Cc1cc(NS(=O)(=O)c2ccc(N=NN(O)c3ccccc3)cc2)no1 [SM-4, 3ـhydroxyـ3ـphenylـ1ـ(4ـ(Nـ(5ـmethylisoxazolـ3ـyl)sulfamoyl)phenyl)triazene]	249 µg/mL	469 µM	583.31 µg/mL	104.13 µg/mL
Cc1cccc(N(O)N=Nc2ccc(S(=O)(=O)Nc3cc(C)on3)cc2)c1 [SM-5, 3ـhydroxyـ3ـ(3ـmethylphenyl)ـ1ـ(4ـ(Nـ(5ـmethylisoxazolـ3ـyl)sulfamoyl)phenyl)triazene]	314.43 µg/mL	519 µM	660 µg/mL and 660.39 µg/mL	81.50 µg/mL
Cc1ccc(N(O)N=Nc2ccc(S(=O)(=O)Nc3cc(C)on3)cc2)cc1 [SM-6, 3ـhydroxyـ3ـ(4ـmethylphenyl)ـ1ـ(4ـ(Nـ(5ـmethylisoxazolـ3ـyl)sulfamoyl)phenyl)triazene]	262.74 µg/mL	425 µM	550.32 µg/mL	250.26 µg/mL
CN(O)N=Nc1ccc(S(=O)(=O)Nc2nccs2)cc1 [ST-1, 3ـhydroxyـ3ـmethylـ1ـ(4ـ(Nـ(thiazolـ2ـyl)sulfamoyl)phenyl)triazene]	238 µg/mL	559 µM	488 µg/mL and 488.06 µg/mL	
CCN(O)N=Nc1ccc(S(=O)(=O)Nc2nccs2)cc1 [ST-2, 3ـhydroxyـ3ـethylـ1ـ(4ـ(Nـ(thiazolـ2ـyl)sulfamoyl)phenyl)triazene]	219 µg/mL	707 µM	532.35 µg/mL	232.39 µg/mL and 232.393 µg/mL
CCCN(O)N=Nc1ccc(S(=O)(=O)Nc2nccs2)cc1 [ST-3, 3ـhydroxyـ3ـpropylـ1ـ(4ـ(Nـ(thiazolـ2ـyl)sulfamoyl)phenyl)triazene]	252 µg/mL	586 µM	662 µg/mL and 662.79 µg/mL	160.145 µg/mL
O=S(=O)(Nc1nccs1)c1ccc(N=NN(O)c2ccccc2)cc1 [ST-4, 3ـhydroxyـ3ـphenylـ1ـ(4ـ(Nـ(thiazolـ2ـyl)sulfamoyl)phenyl)triazene]	280.03 µg/mL	550 µM	565.88 µg/mL	
Cc1cccc(N(O)N=Nc2ccc(S(=O)(=O)Nc3nccs3)cc2)c1 [ST-5, 3ـhydroxyـ3ـ(3ـmethylphenyl)ـ1ـ(4ـ(Nـ(thiazolـ2ـyl)sulfamoyl)phenyl)triazene]	341 µg/mL	558 µM	472.08 µg/mL	92.075 µg/mL
C[C@H]1O[C@H](O[C@H]2[C@H](O)[C@@H](O)[C@@H](O[C@H]3[C@H](O)[C@@H](O)C(O)O[C@@H]3CO)O[C@@H]2CO)[C@H](O)[C@@H](O)[C@@H]1N[C@H]1C=C(CO)[C@@H](O)[C@H](O)[C@H]1O (some centres unmarked) [acarbose, reference compound]	12.21 (acarbose) μg/mL			
O=C1O[C@H]([C@@H](O)CO)C(O)=C1O [ascorbic acid, reference compound]			29.12 (ascorbic acid) μg/mL	69.13 (ascorbic acid) μg/mL
